Experimental findings from ChEMBL document CHEMBL3739360, “Indoline Amide Glucosides from Portulaca oleracea: Isolation, Structure, and DPPH Radical Scavenging Activity” (J Nat Prod, 2015) are described below.

Data set [1] is described as follows: Antioxidant activity assessed as DPPH radical scavenging activity after 30 mins by plate reader analysis. It counts as physicochemical. Conditions: for Activity: 0.5 h. A digest of the protocol:
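DPPH radical (150 μM in MeOH, 180 μL) mixed with 20 μL compound in water (solutions 62.5–1000 μM); 30 min, room temperature, dark; absorbance 490 nm. Sample-only blanks in MeOH; water+DPPH and water+MeOH references. Vitamin C as positive control. Scavenging % from corrected absorbances; EC50 by nonlinear regression; triplicate, mean ± SD.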
For orientation: Loss of DPPH colour is used to gauge radical scavenging.

Data set [2] in a line: Potency index, ratio of vitamin C EC50 to compound EC50 for DPPH radical scavenging activity.

For the compound `O=C(O)[C@@H]1Cc2cc(O)c(O[C@@H]3O[C@H](CO)[C@@H](O)[C@H](O)[C@H]3O)cc2N1C(=O)/C=C/c1ccc(O)cc1`, in data set [1], the EC50 – broadly, the concentration that produces a half-maximal response – turned out to be 35.1 µM and the Activity entry is reported as “Dose-dependent effect”.
In the case of `O=C(O)[C@@H]1Cc2cc(O)c(O[C@@H]3O[C@H](CO[C@@H]4O[C@H](CO)[C@@H](O)[C@H](O)[C@H]4O)[C@@H](O)[C@H](O)[C@H]3O)cc2N1C(=O)/C=C/c1ccc(O)cc1`, in data set [1], the EC50 came out at 42.9 µM and the Activity result is recorded as “Dose-dependent effect”.
Consider `COc1cc(/C=C/C(=O)N2c3cc(O[C@@H]4O[C@H](CO[C@@H]5O[C@H](CO)[C@@H](O)[C@H](O)[C@H]5O)[C@@H](O)[C@H](O)[C@H]4O)c(O)cc3C[C@H]2C(=O)O)ccc1O[C@@H]1O[C@H](CO)[C@@H](O)[C@H](O)[C@H]1O`, for which, in data set [1], the EC50 came out at 40.9 µM and the Activity result is listed as “Dose-dependent effect”.
On the same counts, the results for `COc1cc(/C=C/C(=O)N2c3cc(O[C@@H]4O[C@H](CO)[C@@H](O)[C@H](O)[C@H]4O)c(O)cc3C[C@H]2C(=O)O)ccc1O` are 35.1 µM and “Dose-dependent effect”.
In the case of `COc1cc(/C=C/C(=O)O[C@H]2[C@H](OC[C@H]3O[C@@H](Oc4cc5c(cc4O)C[C@@H](C(=O)O)N5C(=O)/C=C/c4ccc(O)c(OC)c4)[C@H](O)[C@@H](O)[C@@H]3O)O[C@H](CO)[C@@H](O)[C@@H]2O)ccc1O`, in data set [1], the half-maximal effective concentration (EC50) came to 27.6 µM and the Activity entry is given as “Dose-dependent effect”.
For `O=C(O)[C@@H]1Cc2cc(O)c(O[C@@H]3O[C@H](CO)[C@@H](O)[C@H](O)[C@H]3O)cc2N1C(=O)/C=C/c1ccc(O[C@@H]2O[C@H](CO)[C@@H](O)[C@H](O)[C@H]2O)cc1`, in data set [1], the EC50 is 38.3 µM and the Activity result is reported as “Dose-dependent effect”.
As for `COc1cc(/C=C/C(=O)O[C@H]2[C@H](OC[C@H]3O[C@@H](Oc4cc5c(cc4O)C[C@@H](C(=O)O)N5C(=O)/C=C/c4ccc(O)cc4)[C@H](O)[C@@H](O)[C@@H]3O)O[C@H](CO)[C@@H](O)[C@@H]2O)ccc1O`, in data set [1], the concentration giving a half-maximal response (EC50) came to 29.1 µM and the Activity entry is reported as “Dose-dependent effect”.
On the same counts, the results for `COc1cc(/C=C/C(=O)N2c3cc(O[C@@H]4O[C@H](CO)[C@@H](O)[C@H](O)[C@H]4O)c(O)cc3C[C@H]2C(=O)O)ccc1O[C@@H]1O[C@H](CO)[C@@H](O)[C@H](O)[C@H]1O` are 34.6 µM and “Dose-dependent effect”.
For `COc1cc(/C=C/C(=O)OC[C@H]2O[C@@H](OC[C@H]3O[C@@H](Oc4cc5c(cc4O)C[C@@H](C(=O)O)N5C(=O)/C=C/c4ccc(O)cc4)[C@H](O)[C@@H](O)[C@@H]3O)[C@H](O)[C@@H](O)[C@@H]2O)ccc1O`, in data set [1], the half-maximal effective concentration (EC50) was found to be 35.4 µM and the Activity result is reported as “Dose-dependent effect”.
As for `O=C(/C=C/c1ccc(O)c(O)c1)O[C@H]1[C@H](OC[C@H]2O[C@@H](Oc3cc4c(cc3O)C[C@@H](C(=O)O)N4C(=O)/C=C/c3ccc(O)cc3)[C@H](O)[C@@H](O)[C@@H]2O)O[C@H](CO)[C@@H](O)[C@@H]1O`, in data set [1], the half-maximal effective concentration (EC50) worked out at 15.3 µM and the Activity result was “Dose-dependent effect”. Further, the Ratio EC50 in data set [2] worked out at 2.
Turning to `COc1cc(/C=C/C(=O)N2c3cc(O[C@@H]4O[C@H](CO[C@@H]5O[C@H](CO)[C@@H](O)[C@H](O)[C@H]5OC(=O)/C=C/c5ccc(O)c(O)c5)[C@@H](O)[C@H](O)[C@H]4O)c(O)cc3C[C@H]2C(=O)O)ccc1O`, in data set [1], the EC50 is 16.1 µM and the Activity entry is listed as “Dose-dependent effect”. Besides, the Ratio EC50 in data set [2] was determined as 2.
With `O=C(O)[C@@H]1Cc2cc(O)c(O[C@@H]3O[C@H](CO[C@@H]4O[C@H](CO)[C@@H](O)[C@H](O)[C@H]4O)[C@@H](O)[C@H](O)[C@H]3O)cc2N1C(=O)/C=C/c1ccc(O[C@@H]2O[C@H](CO)[C@@H](O)[C@H](O)[C@H]2O)cc1`, in data set [1], the EC50 is 43.5 µM and the Activity entry is listed as “Dose-dependent effect”.
On the same counts, the results for `COc1cc(/C=C/C(=O)N2c3cc(O[C@@H]4O[C@H](CO[C@@H]5O[C@H](CO)[C@@H](O)[C@H](O)[C@H]5O)[C@@H](O)[C@H](O)[C@H]4O)c(O)cc3C[C@H]2C(=O)O)ccc1O` are 40.1 µM and “Dose-dependent effect”.
Take `COc1cc(/C=C/C(=O)O[C@H]2[C@H](OC[C@H]3O[C@@H](Oc4cc5c(cc4O)C[C@@H](C(=O)O)N5C(=O)/C=C/c4ccc(O[C@@H]5O[C@H](CO)[C@@H](O)[C@H](O)[C@H]5O)cc4)[C@H](O)[C@@H](O)[C@@H]3O)O[C@H](CO)[C@@H](O)[C@@H]2O)ccc1O`: in data set [1], the EC50 is 31.6 µM and the Activity result is on record as “Dose-dependent effect”.
Take `O=C1O[C@H]([C@@H](O)CO)C(O)=C1O` [ASCORBIC ACID]: the EC50 in data set [1] was 30.2 µM.
